Two compounds from ChEMBL document CHEMBL1141390, “20S-protopanaxadiol-induced programmed cell death in glioma cells through caspase-dependent and -independent pathways” (J Nat Prod, 2007) can be followed below.

Active and inactive are the calls of the source. The calls are words filed in the database; no cut-off is given here. Residues, ends and D or L forms follow the SMILES beside them. *: point of attachment. Cbz = O=C(OCc1ccccc1)*; CH2F = FC*

For series [1], the system named is SF-188. Nature of the series: Cell viability in human SF188 cells in presence of Z-VAD-FMK. The series is classed as functional.
The subject of series [2] is SF-188. Kind of series: Cell viability in human SF188 cells. The series is classed as functional. The procedure, abridged:
(§1)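 SF188 cells were seeded at 2.5 × 10^5/mL 24 h before use. For the inhibitor arm, cells were pretreated for 2 h with various concentrations of Z-VAD-FMK, then 43.4 µM compound was added. Viability was read by MTT assay 8 h after compound addition.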

The test system of series [3] is SF-188. Kind of series: Cell viability of human SF188 cells in presence of tBHQ, Z-VAD-FMK. The series is classed as functional.
The test system of series [4] is SF-188. Kind of series: Induction of autophagy in human SF188 cells by MDC staining at 43.4 uM after 4 hrs. The series is classed as functional, cell-based. An outline of the steps:
(§2)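 SF188 and U87MG cells were treated with 43.4 or 108.4 µM compound for 4 h. Autophagic vacuoles were then visualized by monodansylcadaverine (MDC) staining.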

The subject of series [5] is U-87 MG. Nature of the series: Induction of autophagy in human U87MG cells by MDC staining at 43.4 uM after 4 hrs. It counts as functional, cell-based. The settings on record: U-87MG ATCC. The procedure, abridged:
as §2

In series [6] the test system is U-87MG ATCC. Kind of series: Reduction of Akt phosphorylation in human U87MG cells after 7 hrs. It counts as cell-based.
Series [7] concerns SF-188. Kind of series: Reduction of Akt phosphorylation in human SF188 cells after 5 hrs. The series is classed as cell-based.
Series [8] has as its system SF-188. Kind of series: Induction of autophagy in human SF188 cells by MDC staining at 108.4 uM after 4 hrs. It counts as functional, cell-based. The procedure, abridged: as §2
The test system of series [9] is U-87 MG. Nature of the series: Induction of autophagy in human U87MG cells by MDC staining at 108.4 uM after 4 hrs. The settings on record: U-87MG ATCC. It counts as functional, cell-based. The procedure, abridged:
as §2

For a further series, the target named is T1, Caspase-3 (Homo sapiens) (UniProt P42574).
T1 sequence (whole entry): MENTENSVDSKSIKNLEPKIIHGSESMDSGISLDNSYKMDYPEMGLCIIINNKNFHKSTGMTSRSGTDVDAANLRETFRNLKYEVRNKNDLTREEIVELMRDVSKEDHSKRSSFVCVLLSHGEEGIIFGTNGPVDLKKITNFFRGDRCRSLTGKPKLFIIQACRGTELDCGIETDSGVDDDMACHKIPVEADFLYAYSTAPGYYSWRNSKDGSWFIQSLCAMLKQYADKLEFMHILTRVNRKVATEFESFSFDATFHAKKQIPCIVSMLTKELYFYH
Kind of series: Activation of caspase 3 in human SF188 cells at 108.4 uM. It counts as cell-based. Conditions: SF-188. An outline of the steps:
(§3)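 Western blot of SF188 lysates after treatment with 108.4 µM compound, sampled at different time points or at different concentrations. 50 µg total protein loaded per lane. Pro-caspase and cleaved (active) caspase bands were detected, with actin as loading control.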

The next series addresses Caspase-8 (Homo sapiens) (UniProt Q14790). Kind of series: Activation of caspase 8 in human SF188 cells at 108.4 uM. The series is classed as cell-based. The settings on record: SF-188. An outline of the steps: as §3
Another series has as its target T2, Caspase-7 (Homo sapiens) (UniProt P55210).
T2 sequence (whole entry): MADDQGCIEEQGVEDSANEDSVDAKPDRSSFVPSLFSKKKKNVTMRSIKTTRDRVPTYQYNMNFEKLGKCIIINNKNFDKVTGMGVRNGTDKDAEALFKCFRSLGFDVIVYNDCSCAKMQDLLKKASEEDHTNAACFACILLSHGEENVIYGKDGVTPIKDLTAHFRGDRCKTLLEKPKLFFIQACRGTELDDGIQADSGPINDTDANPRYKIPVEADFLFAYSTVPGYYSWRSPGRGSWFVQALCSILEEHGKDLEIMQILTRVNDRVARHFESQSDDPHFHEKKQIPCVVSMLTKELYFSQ
Nature of the series: Activation of caspase 7 in human SF188 cells at 108.4 uM. It counts as cell-based. The settings on record: SF-188. The procedure, abridged:
as §3

In the next series the target is T3, Caspase-9 (Homo sapiens) (UniProt P55211).
T3 sequence (whole entry): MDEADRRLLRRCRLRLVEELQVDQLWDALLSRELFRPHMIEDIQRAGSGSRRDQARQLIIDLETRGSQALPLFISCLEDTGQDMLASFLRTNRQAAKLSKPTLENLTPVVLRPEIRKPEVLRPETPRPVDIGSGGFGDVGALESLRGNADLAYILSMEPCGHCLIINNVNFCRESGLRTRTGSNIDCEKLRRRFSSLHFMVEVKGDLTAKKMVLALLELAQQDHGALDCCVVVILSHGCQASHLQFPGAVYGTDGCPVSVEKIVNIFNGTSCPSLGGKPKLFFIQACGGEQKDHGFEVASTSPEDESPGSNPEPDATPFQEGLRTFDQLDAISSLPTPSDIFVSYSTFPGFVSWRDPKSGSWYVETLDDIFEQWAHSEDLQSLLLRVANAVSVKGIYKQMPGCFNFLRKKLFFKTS
Nature of the series: Activation of caspase 9 in human SF188 cells at 108.4 uM. It counts as cell-based. Conditions: SF-188. An outline of the steps:
as §3

A short description of series [10]: Cytotoxicity against human SF188 cells at 43.4 uM after 24 hrs by MTT assay. It counts as cell-based. The settings on record: sf-188, 24 h. The procedure, abridged: (§4)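 Glioma cells seeded at 2.5 × 10^5/mL 24 h before treatment, then exposed to a range of concentrations for 24 h. Viability was measured by MTT assay, and cell death was read from the 24 h dose-response curve.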

Series [11] can be described thus: Cytotoxicity against human U87MG cells at 108.4 uM after 24 hrs by MTT assay. It counts as cell-based. Conditions: u-87mg atcc. The procedure, abridged: as §4
(In general: Formazan colour is commonly taken as a measure of viable cells.)

Series [12] can be described thus: Cytotoxicity against human SF188 cells at 108.4 uM within 10 hrs by MTT assay. The series is classed as cell-based. Conditions: sf-188, 10 h. An outline of the steps:
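Cells seeded at 2.5 × 10^5/mL 24 h beforehand were treated with 108.4 µM. Viability was measured by MTT assay at 1, 4, 6, 8, 10 and 24 h after treatment.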

The nature of series [13]: Cytotoxicity against human SF188 cells after 24 hrs. It counts as cell-based. The settings on record: SF-188, 24 h. The procedure, abridged:
as §4

Series [14] can be described thus: Cytotoxicity against human U87MG cells after 24 hrs. It counts as cell-based, U-87MG ATCC. Conditions: U-87 MG. The procedure, abridged:
as §4

The test system of series [15] is SF-188. Kind of series: Induction of apoptosis in human SF188 cells at 108.4 uM within 3 hrs. The series is classed as functional. An outline of the steps:
(§5)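 SF188 or U87MG cells were treated with 108 µM compound and stained by TUNEL (ApopTag). Apoptotic cells were counted as % TUNEL-positive: at 3 h for SF188, at 7 h for U87MG. Untreated cells served as controls.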

Series [16] has as its system U-87 MG. Kind of series: Induction of apoptosis in human U87MG cells at 108.4 uM within 7 hrs. The series is classed as functional, U-87MG ATCC. An outline of the steps: as §5
Series [17] deals with U-87MG ATCC. Kind of series: Activation of caspases in human U87MG cells. The series is classed as cell-based. An outline of the steps: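 Western blot of U87MG cells treated with 108.4 µM compound for up to 9 h, probing pro- and cleaved caspases-8 and -3. 50 µg protein per lane. Lysate from treated SF188 cells served as positive control and actin as loading control.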

Series [18] relates to SF-188. Nature of the series: Increase in superoxide anion level in human SF188 cells after 2 hrs. The series is classed as functional, cell-based. An outline of the steps:
(§6)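 Superoxide anion was measured by dihydroethidine (HE) fluorescence using flow cytometry in SF188 or U87MG cells 2 h after treatment at several concentrations. Result is reported as the percentage of HE-positive cells.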

In series [19] the test system is U-87 MG. Nature of the series: Increase in superoxide anion level in human U87MG cells after 2 hrs. The series is classed as functional, cell-based. Conditions: U-87MG ATCC. An outline of the steps:
as §6

Series [20] concerns SF-188. Nature of the series: Cell viability in human SF188 cells in presence of tBHQ at 86.8 uM. The series is classed as functional.
The test system of series [21] is SF-188. Kind of series: Inhibition of 20S-protopanaxadiol-induced activation of caspases in human SF188 cells. It counts as cell-based.
Series [22] deals with SF-188. Nature of the series: Inhibition of TNF-alpha-induced apoptosis in human SF188 cells. The series is classed as functional, cell-based.
Series [23] concerns SF-188. Kind of series: Inhibition of cycloheximide-induced apoptosis in human SF188 cells. It counts as functional, cell-based.
Series [24] has as its system SF-188. Kind of series: Inhibition of 20S-protopanaxadiol-induced apoptosis in human SF188 cells after 8 hrs by MTT assay. It counts as functional. Details: scale not given: the % may be the effect or the level left. The procedure, abridged:
as §1

Chain of Caspase-8 (Homo sapiens) (Q14790 217-374 limits assumed): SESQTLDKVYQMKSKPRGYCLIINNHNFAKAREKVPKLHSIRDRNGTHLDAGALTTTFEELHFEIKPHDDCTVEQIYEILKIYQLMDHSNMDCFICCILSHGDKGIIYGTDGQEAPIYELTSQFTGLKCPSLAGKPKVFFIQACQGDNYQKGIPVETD
Chain of Caspase-8 (Homo sapiens) (Q14790 385-479 limits assumed): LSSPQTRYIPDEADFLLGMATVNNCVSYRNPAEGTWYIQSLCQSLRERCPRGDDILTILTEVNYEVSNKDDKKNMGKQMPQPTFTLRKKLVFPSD

With `CC(C)=CCC[C@](C)(O)[C@H]1CC[C@]2(C)[C@@H]1[C@H](O)C[C@@H]1[C@@]3(C)CC[C@H](O)C(C)(C)[C@@H]3CC[C@]12C`, the Activity in the series on SF-188 [1] was 36%; with SF-188 [2], 16.5%; in the series on SF-188 [3], 89.4%; in the series on U-87MG ATCC [6], “Dose-dependent effect”; in series [10], 100%; in series [11], 90%. In addition, the Activity in [12] came to 90%; with SF-188 [15], 42.67%; in the series with U-87 MG [16], 51.01%; with SF-188 [20] it was 30.46%. Moreover, the result with SF-188 [4], in the series on U-87 MG [5], in the series on SF-188 [8], in the series with U-87 MG [9], on Caspase-3 (Homo sapiens) and at Caspase-8 (Homo sapiens) was Active. For the same compound, the result on Caspase-7 (Homo sapiens), at Caspase-9 (Homo sapiens), in the series on SF-188 [18] and in the series with U-87 MG [19] was Active. Also, the result in the series with SF-188 [7] and in the series with U-87MG ATCC [17] was inactive. For the same compound, the figures for the IC50 in series [13] and in series [14] were 24 µM and 38 µM, respectively.

Consider `CC(C)[C@H](NC(=O)OCc1ccccc1)C(=O)N[C@@H](C)C(=O)N[C@@H](CC(=O)O)C(=O)CF` (Cbz-Val-Ala-Asp-CH2F), for which the result in the series with SF-188 [21], with SF-188 [22] and in the series with SF-188 [23] was Active. The Activity with SF-188 [24] came to 44.72%.
